Reference: ChEMBL document CHEMBL3108721, “4,4'-Unsymmetrically substituted 3,3'-biphenyl alpha helical proteomimetics as potential coactivator binding inhibitors” (Bioorg Med Chem, 2014)
Each block holds one compound with its values, some of them ahead of it.

Experiments:
[1] = target: T1, Estrogen receptor (Homo sapiens) (UniProt P03372); assay: Competitive inhibition of ER-alpha (unknown origin)-GRIP1 interaction expressed in human HepG2 cells assessed as decrease in reporter gene activity at 20 to 50 uM after 40 hrs in presence of estradiol relative to control; assay type: cell-based; parameters: scale not given: the % may be the effect or the level left
T1 sequence (whole entry): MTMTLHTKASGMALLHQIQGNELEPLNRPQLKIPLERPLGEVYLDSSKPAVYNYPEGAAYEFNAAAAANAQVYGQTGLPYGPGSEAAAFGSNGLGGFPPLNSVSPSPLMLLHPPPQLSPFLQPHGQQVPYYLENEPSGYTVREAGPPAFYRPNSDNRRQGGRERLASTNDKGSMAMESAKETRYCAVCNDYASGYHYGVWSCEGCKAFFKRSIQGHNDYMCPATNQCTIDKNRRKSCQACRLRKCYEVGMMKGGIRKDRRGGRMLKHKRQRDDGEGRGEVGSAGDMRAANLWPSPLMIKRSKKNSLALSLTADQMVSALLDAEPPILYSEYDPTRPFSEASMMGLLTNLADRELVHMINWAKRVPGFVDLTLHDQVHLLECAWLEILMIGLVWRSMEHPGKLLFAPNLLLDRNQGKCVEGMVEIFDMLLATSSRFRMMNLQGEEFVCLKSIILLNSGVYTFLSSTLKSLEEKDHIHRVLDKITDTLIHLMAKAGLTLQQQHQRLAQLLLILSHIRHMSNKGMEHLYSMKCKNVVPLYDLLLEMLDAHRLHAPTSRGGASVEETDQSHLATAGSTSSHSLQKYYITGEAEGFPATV
How it was run: (§1)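 HepG2 cells transfected with VP16-ERα, Gal4-DBD-fused GRIP1 LxxLL2 peptide and 5xGal4Luc3 reporter. […] Scored as >50% decrease or increase at <20, 20–50 or >50 μM, or <20% change. 4-hydroxytamoxifen as antagonist control. Cell death and precipitation flagged.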

[2] = target: T1, Estrogen receptor (Homo sapiens); assay: Inhibition of ER-alpha (unknown origin) transcriptional activity expressed in ER-negative human SKBR3 cells coexpressing ERE assessed as change in reporter gene activity after 40 hrs in presence of estradiol relative to control; assay type: cell-based; parameters: concentration or dose not given beside the values; settings: SK-BR-3
How it was run: (§2)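 ER-negative SKBR3 cells cotransfected with 3xERE-TATA-luciferase, RST7-ERα and pCMV-β-gal for normalization. […] Scored as >50% decrease or increase at <20, 20–50 or >50 μM, or <20% change. 4-hydroxytamoxifen as antagonist control. Cell death above 50 μM flagged.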

[3] = target: T1, Estrogen receptor (Homo sapiens); assay: Competitive inhibition of ER-alpha (unknown origin)-GRIP1 interaction expressed in human HepG2 cells assessed as decrease in reporter gene activity at 20 to 50 uM after 40 hrs relative to control; assay type: cell-based; parameters: scale not given: the % may be the effect or the level left; how it was run: as §1
[4] = target: T1, Estrogen receptor (Homo sapiens); assay: Inhibition of ER-alpha (unknown origin) transcriptional activity expressed in ER-negative human SKBR3 cells coexpressing ERE assessed as change in reporter gene activity after 40 hrs relative to control; assay type: cell-based; parameters: concentration or dose not given beside the values; settings: SK-BR-3; how it was run: as §2
[5] = target: T1, Estrogen receptor (Homo sapiens); assay: Competitive inhibition of ER-alpha (unknown origin)-GRIP1 interaction expressed in human HepG2 cells assessed as change in reporter gene activity after 40 hrs relative to control; assay type: cell-based; parameters: concentration or dose not given beside the values; how it was run: as §1
[6] = target: T1, Estrogen receptor (Homo sapiens); assay: Competitive inhibition of ER-alpha (unknown origin)-GRIP1 interaction expressed in human HepG2 cells assessed as decrease in reporter gene activity at >50 uM after 40 hrs in presence of estradiol relative to control; assay type: cell-based; parameters: scale not given: the % may be the effect or the level left; how it was run: as §1
[7] = target: T1, Estrogen receptor (Homo sapiens); assay: Inhibition of ER-alpha (unknown origin) transcriptional activity expressed in ER-negative human SKBR3 cells coexpressing ERE assessed as increase in reporter gene activity at 20 to 50 uM after 40 hrs relative to control; assay type: cell-based; parameters: scale not given: the % may be the effect or the level left; settings: SK-BR-3; how it was run: as §2
[8] = target: T1, Estrogen receptor (Homo sapiens); assay: Competitive inhibition of ER-alpha (unknown origin)-GRIP1 interaction expressed in human HepG2 cells assessed as change in reporter gene activity after 40 hrs in presence of estradiol relative to control; assay type: cell-based; parameters: concentration or dose not given beside the values; how it was run: as §1
[9] = target: T1, Estrogen receptor (Homo sapiens); assay: Inhibition of ER-alpha (unknown origin) transcriptional activity expressed in ER-negative human SKBR3 cells coexpressing ERE assessed as increase in reporter gene activity at >50 uM after 40 hrs relative to control; assay type: cell-based; parameters: scale not given: the % may be the effect or the level left; settings: SK-BR-3; how it was run: as §2
[10] = target: T1, Estrogen receptor (Homo sapiens); assay: Inhibition of ER-alpha (unknown origin) transcriptional activity expressed in ER-negative human SKBR3 cells coexpressing ERE assessed as decrease in reporter gene activity at <20 uM after 40 hrs in presence of estradiol relative to control; assay type: cell-based; parameters: scale not given: the % may be the effect or the level left; settings: SK-BR-3; how it was run: as §2
[11] = target: T1, Estrogen receptor (Homo sapiens); assay: Inhibition of ER-alpha (unknown origin) transcriptional activity expressed in ER-negative human SKBR3 cells coexpressing ERE assessed as decrease in reporter gene activity at <20 uM after 40 hrs relative to control; assay type: cell-based; parameters: scale not given: the % may be the effect or the level left; settings: SK-BR-3; how it was run: as §2
[12] = target: T1, Estrogen receptor (Homo sapiens); assay: Competitive inhibition of ER-alpha (unknown origin)-GRIP1 interaction expressed in human HepG2 cells assessed as decrease in reporter gene activity at <20 uM after 40 hrs relative to control; assay type: cell-based; parameters: scale not given: the % may be the effect or the level left; how it was run: as §1
Estrogen receptor [13] = target: T2, Estrogen receptor (Homo sapiens, UniProt P03372); assay: Mixed-type inhibition of ER-alpha (unknown origin) expressed in ER-negative human SKBR3 cells coexpressing ERE using estradiol as substrate; assay type: cell-based, SK-BR-3
T2 sequence (P03372 whole entry): T1 sequence (whole entry)

[14] = target: T1, Estrogen receptor (Homo sapiens); assay: Competitive inhibition of ER-alpha (unknown origin)-GRIP1 interaction expressed in human HepG2 cells assessed as decrease in reporter gene activity at <20 uM after 40 hrs in presence of estradiol relative to control; assay type: cell-based; parameters: scale not given: the % may be the effect or the level left; how it was run: as §1
[15] = target: T1, Estrogen receptor (Homo sapiens); assay: Inhibition of ER-alpha (unknown origin) transcriptional activity expressed in ER-negative human SKBR3 cells coexpressing ERE assessed as increase in reporter gene activity at <20 uM after 40 hrs relative to control; assay type: cell-based; parameters: scale not given: the % may be the effect or the level left; settings: SK-BR-3; how it was run: as §2
Estrogen receptor [16] = target: T2, Estrogen receptor; assay: Competitive inhibition of ER-alpha (unknown origin) ligand binding pocket expressed in ER-negative human SKBR3 cells coexpressing ERE using estradiol as substrate; assay type: cell-based, SK-BR-3
How it was run: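 SKBR3 (ER-negative breast cancer) cells were transfected with RST7–ERα, a 3xERE-TATA-luciferase reporter and a pCMV-β-gal normalization control. […] Cells were incubated 40 h, then luciferase reporter activity was read.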

HepG2 [17] = assay: Cytotoxicity against human HepG2 cells expressing ER-alpha coexpressing GRIP1 assessed as cell death at >50 uM in presence of estradiol; assay type: cell-based; how it was run: as §1
HepG2 [18] = assay: Cytotoxicity against human HepG2 cells expressing ER-alpha coexpressing GRIP1 assessed as cell death at >50 uM; assay type: cell-based; how it was run: as §1
[19] = Cytotoxicity against ER-negative human SKBR3 cells expressing ER-alpha coexpressing ERE assessed as cell death at >50 uM; assay type: cell-based; settings: sk-br-3; how it was run: as §2
[20] = Cytotoxicity against ER-negative human SKBR3 cells expressing ER-alpha coexpressing ERE assessed as cell death at >50 uM in presence of estradiol; assay type: cell-based; settings: sk-br-3; how it was run: as §2
[21] = target: T1, Estrogen receptor (Homo sapiens); assay: Competitive inhibition of ER-alpha (unknown origin)-GRIP1 interaction expressed in human HepG2 cells assessed as increase in reporter gene activity at >50 uM after 40 hrs relative to control; assay type: cell-based; parameters: scale not given: the % may be the effect or the level left; how it was run: as §1

- Activity [1]: > 50%
- Activity [2]: < 20%
- Activity [3]: > 50%
- Activity [4]: < 20%
SMILES: CCOC(=O)COc1ccc(-c2ccc(O)c(Cc3ccc(-c4ccccc4)cc3)c2)cc1

- Activity [5]: < 20%
- Activity [6]: > 50%
- Activity [2]: < 20%
- Activity [4]: < 20%
SMILES: CCOC(=O)COc1ccc(-c2ccc(O)cc2)cc1Cc1ccc2ccccc2c1

- Activity [5]: < 20%
- Activity [2]: < 20%
- Activity [7]: > 50%
- Activity [8]: < 20%
SMILES: CCOC(=O)COc1ccc(-c2ccc(OCCN(C)C)c(Cc3ccc(-c4ccccc4)cc3)c2)cc1Cc1ccc(-c2ccccc2)cc1

- Activity [5]: < 20%
- Activity [2]: < 20%
- Activity [9]: > 50%
- Activity [8]: < 20%
SMILES: CCOC(=O)COc1ccc(-c2ccc(O)c(Cc3ccc4ccccc4c3)c2)cc1Cc1ccc2ccccc2c1

- Activity [10]: > 50%
- Activity [11]: > 50%
- Activity [12]: > 50%
- IC50 (Estrogen receptor [13]): 12.7 µM
- Activity [14]: > 50%
SMILES: CCOC(=O)COc1ccc(-c2ccc(OCCN(C)C)cc2)cc1CC1CCCCC1

- Activity [5]: < 20%
- Activity [15]: > 50%
- Activity [2]: < 20%
- Activity [8]: < 20%
SMILES: CCOC(=O)COc1ccc(-c2ccc(O)c(Cc3ccc(-c4ccccc4)cc3)c2)cc1Cc1ccc(-c2ccccc2)cc1

SMILES: CCOC(=O)COc1ccc(-c2ccc(OCCN(C)C)c(Cc3ccc(-c4ccccc4)cc3)c2)cc1
- Activity [10]: > 50%
- IC50 (Estrogen receptor [16]): 3.1 µM
- Activity (HepG2 [17]): Toxic
- Activity [11]: > 50%
- Activity (HepG2 [18]): Toxic
- Activity [12]: > 50%
- Activity [14]: > 50%

- Activity [5]: < 20%
- Activity [6]: > 50%
- Activity [15]: > 50%
- Activity [2]: < 20%
SMILES: CCOC(=O)COc1ccc(-c2ccc(O)c(CC3CCCCC3)c2)cc1
- Activity [19]: Toxic
- Activity [20]: Toxic

- Activity [2]: < 20%
- Activity [9]: > 50%
- Activity [8]: < 20%
- Activity [21]: > 50%
SMILES: CCOC(=O)COc1ccc(-c2ccc(OCCN(C)C)c(Cc3ccc4ccccc4c3)c2)cc1Cc1ccc2ccccc2c1
- Activity [19]: Toxic
- Activity (HepG2 [17]): Toxic
- Activity (HepG2 [18]): Toxic
- Activity [20]: Toxic

- Activity [5]: < 20%
- Activity [6]: > 50%
- Activity [2]: < 20%
- Activity [9]: > 50%
SMILES: CCOC(=O)COc1ccc(-c2ccc(OCCN(C)C)c(CC3CCCCC3)c2)cc1CC1CCCCC1
- Activity [19]: Toxic
- Activity [20]: Toxic

- Activity [5]: < 20%
- Activity [2]: < 20%
- Activity [4]: < 20%
- Activity [8]: < 20%
SMILES: CCCCCCCc1cc(-c2ccc(O)cc2)ccc1OCC(=O)OCC

- Activity [5]: < 20%
- Activity [15]: > 50%
- Activity [2]: < 20%
- Activity [8]: < 20%
SMILES: CCOC(=O)COc1ccc(-c2ccc(O)cc2)cc1CC1CCCCC1
